Experimental data as given in ChEMBL document CHEMBL5038600, “Discovery of M-1121 as an Orally Active Covalent Inhibitor of Menin-MLL Interaction Capable of Achieving Complete and Long-Lasting Tumor Regression” (J Med Chem, 2021).
pIC50: −log10 of the molar value.

Experiments:
[1] = Plasma concentration in mouse at 25 mg/kg, po measured after 1 hr; assay type: ADME, organism-based
In short: (§1)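 Mice given a single oral dose of 25 mg/kg; plasma concentrations sampled at 1, 3 and 6 h post-dose.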

[2] = Plasma concentration in mouse at 25 mg/kg, po measured after 3 hrs; assay type: ADME, organism-based; in short: as §1
[3] = Plasma concentration in mouse at 25 mg/kg, po measured after 6 hrs; assay type: ADME, organism-based; in short: as §1
MV4-11 = assay: Anti-proliferative activity against human MV4-11 cells harboring MLL/AF4 fusion protein assessed as cell growth inhibition measured after 4 days by Cell Titre Glo Luminescent Cell viability assay; assay type: functional, cell-based; conditions: MV4-11, 96 h
MOLM-13 = assay: Anti-proliferative activity against human MOLM-13 cells harboring MLL/AF9 fusion protein assessed as cell growth inhibition measured after 4 days by Cell Titre Glo Luminescent Cell viability assay; assay type: functional, cell-based; conditions: MOLM-13, 96 h
Menin (Homo sapiens) [4] = target: T1, Menin (Homo sapiens) (UniProt O00255); assay: Binding affinity to recombinant human menin protein assessed as covalent complex formation incubated for 10 mins by LC/MS analysis; parameters: concentration or dose not given beside the values
T1 sequence (whole entry): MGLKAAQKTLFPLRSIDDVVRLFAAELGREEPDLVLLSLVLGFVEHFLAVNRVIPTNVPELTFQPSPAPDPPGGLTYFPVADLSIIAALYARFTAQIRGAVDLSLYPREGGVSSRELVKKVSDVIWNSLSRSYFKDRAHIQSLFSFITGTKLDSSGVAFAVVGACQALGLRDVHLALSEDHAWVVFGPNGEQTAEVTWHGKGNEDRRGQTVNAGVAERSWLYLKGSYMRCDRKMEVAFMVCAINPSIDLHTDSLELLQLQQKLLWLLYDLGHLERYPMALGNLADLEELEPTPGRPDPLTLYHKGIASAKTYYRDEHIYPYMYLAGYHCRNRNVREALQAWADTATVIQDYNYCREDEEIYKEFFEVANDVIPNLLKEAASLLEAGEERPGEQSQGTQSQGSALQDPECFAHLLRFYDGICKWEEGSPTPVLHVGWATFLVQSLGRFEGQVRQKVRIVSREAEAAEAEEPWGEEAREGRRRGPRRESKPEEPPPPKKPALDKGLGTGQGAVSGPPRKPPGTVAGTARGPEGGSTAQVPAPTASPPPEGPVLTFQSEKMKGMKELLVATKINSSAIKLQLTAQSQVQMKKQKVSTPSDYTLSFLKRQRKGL

Menin (Homo sapiens) [5] = target: T1, Menin (Homo sapiens); assay: Binding affinity to recombinant human menin protein assessed as covalent complex formation incubated for 30 mins by LC/MS analysis; parameters: concentration or dose not given beside the values
Menin (Homo sapiens) [6] = target: T1, Menin (Homo sapiens); assay: Binding affinity to recombinant human menin protein assessed as covalent complex formation incubated for 1 hrs by LC/MS analysis; parameters: concentration or dose not given beside the values
In short: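 Menin (25 mg/mL in 25 mM Tris pH 8.0, 150 mM NaCl, 5 mM DTT) incubated with compound at a 1:1.2 protein:compound molar ratio for 1 h or overnight at 4 °C. Diluted to 1 mg/mL, then reverse-phase C4 LC with a 5–100% MeCN/0.2% formic acid gradient and Q-TOF mass spectrometry to detect the covalent adduct.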

Menin (Homo sapiens) [7] = target: T1, Menin (Homo sapiens); assay: Binding affinity to recombinant human menin protein assessed as covalent complex formation measured after overnight incubation by LC/MS analysis; parameters: concentration or dose not given beside the values
Menin = target: T2, Menin (Homo sapiens, UniProt O00255); assay: Binding affinity to menin (unknown origin) incubated for 1 hr by fluorescence polarization-based competitive binding assay
T2 sequence (O00255 whole entry): T1 sequence (whole entry)

SMILES	concentration at 1 h [1]	concentration at 3 h [2]	concentration at 6 h [3]	pIC50 (MV4-11)	pIC50 (MOLM-13)	Activity (Menin (Homo sapiens) [4])	Activity (Menin (Homo sapiens) [5])	Activity (Menin (Homo sapiens) [6])	Activity (Menin (Homo sapiens) [7])	pIC50 (Menin)
COC(=O)N[C@H]1CCC[C@@H]1[C@](CN1CCC1)(c1cccc(F)c1)C1CCN(CC2CN(c3ccc(S(=O)(=O)C4CC4)cc3)C2)CC1	624 ng/mL	735 ng/mL	928 ng/mL							
COC(=O)N[C@H]1CCC[C@@H]1[C@](CN1CCC1)(c1cccc(F)c1)C1CCN(CC2(OC)CN(c3ccc(S(=O)(=O)C4CC4)cc3)C2)CC1	8260 ng/mL	5750 ng/mL	2200 ng/mL							
COC(=O)N[C@H]1CCC[C@@H]1[C@](CN)(c1cccc(F)c1)C1CCN(CC2CN(c3ccc(S(=O)(=O)C4CC4)cc3)C2)CC1				6.72	6.26					
C=CC(=O)N1C[C@H]2C[C@@H]1CN2S(=O)(=O)c1ccc(N2CC(CN3CCC([C@@](CN4CCC4)(c4cccc(F)c4)[C@H]4CCC[C@@H]4NC(=O)OC)CC3)(OC)C2)cc1				6.36	6.30	0%	0%	0%	45.1%	
C=CC(=O)N1CCC(S(=O)(=O)c2ccc(N3CC(CN4CCC([C@@](CN5CCC5)(c5cccc(F)c5)[C@H]5CCC[C@@H]5NC(=O)OC)CC4)(OC)C3)cc2)CC1				6.81	6.23	0%	0%	0%	27%	8.42
COC(=O)N[C@H]1CCC[C@@H]1[C@](CN1CCC1)(c1cccc(F)c1)C1CCN(CC2(C(=O)OC)CN(c3ccc(S(=O)(=O)C4CC4)cc3)C2)CC1				< 6.00	< 5.00					

Continued by rising pIC50 (MV4-11), values first:

concentration at 1 h [1]	concentration at 3 h [2]	concentration at 6 h [3]	pIC50 (MV4-11)	pIC50 (MOLM-13)	Activity (Menin (Homo sapiens) [4])	Activity (Menin (Homo sapiens) [5])	Activity (Menin (Homo sapiens) [6])	Activity (Menin (Homo sapiens) [7])	pIC50 (Menin)	SMILES
			6.95	6.40	24.1%	40.9%	59.4%	81.5%		C=CC(=O)N1CC(S(=O)(=O)c2ccc(N3CC(CN4CCC([C@@](CN5CCC5)(c5cccc(F)c5)[C@H]5CCC[C@@H]5NC(=O)OC)CC4)(OC)C3)cc2)C1
			7.11	6.71	8.8%	27.9%	37.4%	93.1%	8.52	C=CC(=O)N1CCC[C@H](S(=O)(=O)c2ccc(N3CC(CN4CCC([C@@](CN5CCC5)(c5cccc(F)c5)[C@H]5CCC[C@@H]5NC(=O)OC)CC4)(OC)C3)cc2)C1
			7.13	6.73	9.8%	22.6%	40.5%	90%	8.43	C=CC(=O)N1CCC[C@@H](S(=O)(=O)c2ccc(N3CC(CN4CCC([C@@](CN5CCC5)(c5cccc(F)c5)[C@H]5CCC[C@@H]5NC(=O)OC)CC4)(OC)C3)cc2)C1
			8.64	7.30	36.9%	83.4%	85.4%	90.9%	8.57	COC(=O)N[C@H]1CCC[C@@H]1[C@](CN1CCC1)(c1cccc(F)c1)C1CCN(CC2(OC)CN(c3ccc(S(=O)(=O)C4CN(C(=O)/C=C/CN(C)C)C4)cc3)C2)CC1
